From PubChem
S1P4 antagonist = S1P4 receptor antagonists, primary screen, cell-based. S1P4-expressing cells, antagonist mode, reporter read-out. 220,000 tested, 0.26% active. Sphingosine 1-phosphate receptor 4 (Homo sapiens), O95977. inhibition, % at 4.98 µM; in the data active means inhibition above about 29%;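 further: 0% = wells stimulated with agonist and 100% = vehicle wells without agonist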
Calb biofilm kill = clotrimazole potentiators killing C. albicans biofilm, primary screen, 4-compound mixtures; inhibition, % at 7.6 µM; C. albicans biofilm persisters + clotrimazole, fluorescence viability; primary screen in compound mixtures of four per well; 120,000 tested, 0.02% active;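 active means inhibition above 30.3% in the primary screen of four-compound pools, then above 30% when the compound was retested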;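 further: compounds exposed to preformed 24 h biofilms for 48 h; 0% = untreated biofilm control and 100% = clotrimazole plus chlorhexidine kill blank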
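System: C. albicans CAF4-2 wild-type biofilms; Medium: RPMI/MOPS medium, pH 7.0; Reagent: Clotrimazole, 50 µg/mL; Times: biofilm formation 24 h, compound exposure 48 h, 37 °C; Detection: 2-h Alamar Blue fluorescence, 535/590 nm excitation/emission; Evaluation: percent inhibition of biofilm viability.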
S1P4 agonist = S1P4 receptor agonists, primary screen, cell-based; AID 1509, 2009; Sphingosine 1-phosphate receptor 4 (Homo sapiens), O95977; activation, % at 4.98 µM; 220,000 tested, 0.35% active; S1P4-expressing cell line, agonist reporter assay; in the data active means activation above about 11%;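 further: 0% = DMSO vehicle and 100% = reference agonist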
S1P3 antag-1 = S1P3 receptor antagonists, primary screen, cell-based; Sphingosine 1-phosphate receptor 3 (Homo sapiens), Q99500; CHO S1P3 NFAT-BLA reporter, FRET fluorescence, antagonist mode; inhibition, % at 4.98 µM; 170,000 tested, 0.27% active; AID 485, 2006;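 active means inhibition above the plate cutoff, the mean inhibition of test wells on that plate plus 3 SD, cut at about 28% in these data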;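 further: cells challenged with S1P at its EC80 of 0.8 µM; blue over green emission ratio from cleaved BLA substrate after 4 h stimulation; 0% = S1P-stimulated wells and 100% = unstimulated DMSO-only wells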
Target sequence (Q99500 whole entry, looked up): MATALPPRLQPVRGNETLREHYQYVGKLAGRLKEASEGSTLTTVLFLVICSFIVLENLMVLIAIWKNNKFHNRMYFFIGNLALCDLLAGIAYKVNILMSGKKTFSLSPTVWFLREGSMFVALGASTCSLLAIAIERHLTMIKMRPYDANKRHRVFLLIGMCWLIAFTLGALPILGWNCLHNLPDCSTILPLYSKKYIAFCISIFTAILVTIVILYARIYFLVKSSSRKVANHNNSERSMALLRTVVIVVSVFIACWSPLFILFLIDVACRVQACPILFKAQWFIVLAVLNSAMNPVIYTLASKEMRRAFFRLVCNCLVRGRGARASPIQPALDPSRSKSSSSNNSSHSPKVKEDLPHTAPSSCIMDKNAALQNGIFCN
MDM2 E3 inh = MDM2-luciferase reporter signal enhancers, primary screen, MDM2 E3 ligase inhibitor project, cell-based, luminescence, 1536-well | E3 ubiquitin-protein ligase Mdm2 (Homo sapiens), Q00987 | cell-based MDM2 ubiquitination luciferase reporter, 2 h; 0 = plate control, 100 = twice control, blank-subtracted | signal enhancement, % at 5 µM | 210,000 tested, 0.11% active | AID 1230, 2008;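 active means signal enhancement of 30% or more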;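 further: luminescence tracks abundance of the self-degrading MDM2-luciferase fusion protein; higher signal means inhibition of MDM2 E3 ligase activity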
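Material: Stable MDM2–luciferase fusion reporter cells | Amount: 2000 cells seeded into each well | Dosing: One concentration, 5 µM, with 0.2% DMSO | Incubation: 4 h cell settling then 2 h compound exposure, 37 °C | Measured by: Luciferase luminescence | Read-out basis: % enhancement relative to plate controls after blank subtraction | Benchmarks: Control and blank well means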
S1P3 antag-2 = S1P3 receptor antagonists, retest, confirmation, cell-based. inhibition, % at 4.98 µM. CHO S1P3 NFAT-BLA reporter, FRET, antagonist mode. shares compounds with S1P3 antag-1. 240 tested, 30% active;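 active means inhibition above the hit threshold that was computed for the earlier primary screen, cut at about 30% in these data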;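 further: 0% = S1P-stimulated wells and 100% = unstimulated DMSO-only wells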
* = called active by the depositor; / = no result shown. An excerpt weighted towards active compounds, which were near 0.9% of everything screened.

SMILES | S1P4 antagonist | Calb biofilm kill | S1P4 agonist | S1P3 antag-1 | MDM2 E3 inh | others
CCCn1c(Nc2nc3ccccc3n2C)nc2ccccc21 | 5 | / | 1 | 58* | -7
c1ccc(Cc2nnc3n2N=C(c2ccccc2)CS3)cc1 | -6 | 6 | 1 | 29* | -2 | S1P3 antag-2=-10
C=CCNc1nc(-c2ccc([N+](=O)[O-])cc2)cs1 | -9 | 16 | 0 | 29* | -13 | S1P3 antag-2=3
Cc1ccc(NC2=C(CC(=O)O)C(c3ccccc3)N(c3ccc(C)cc3)C2=O)cc1 (centres undefined) | -9 | 5 | -1 | 7 | -17
CCN(CC)S(=O)(=O)c1ccc2nc(CCl)[nH]c2c1 | -7 | 14 | 4 | 19 | -4
CC1=NN(c2cccc(C(=O)O)c2)C(=O)/C1=C\C=C\c1ccco1 | 6 | 6 | 2 | / | 36*
CCN(CC)S(=O)(=O)c1cccc(C(=O)NC(C)C(c2cccs2)N2CCCC2)c1 (centres undefined) | -10 | 8 | -1 | 29* | -4 | S1P3 antag-2=-7
CCOC(=O)CSCC(=O)Nc1c(C(=O)C2CC2)oc2ccccc12 | -9 | 10 | -2 | / | 3
O=C(CCC1CCCC1)Nc1ccc([N+](=O)[O-])cn1 | 0 | 8 | 0 | 32* | 10 | S1P3 antag-2=-2
CC1(C)OC(=O)C(=CNCCc2ccc(O)cc2)C(=O)O1 | -14 | 13 | 1 | 28* | -13 | S1P3 antag-2=-19
COCc1cc(=O)[nH]c(Nc2nc3ccc(C)cc3o2)n1 | -1 | / | 1 | / | 36*
C/C(=N\Nc1ccc([N+](=O)[O-])cc1)c1cc2ccccc2o1 | 15 | 9 | 0 | 54* | -12 | S1P3 antag-2=55*
COc1ccc(C)cc1C1=Nc2ccccc2C1(C)C | -5 | 4 | 1 | 10 | 30*
CC(C)c1ccc(NCCC(=O)c2cccs2)cc1 | -1 | 9 | -2 | 30* | -23 | S1P3 antag-2=4
Cn1c(SCc2ccccc2)nnc1-c1ccc2nonc2c1 | -7 | 22 | 1 | 30* | -9 | S1P3 antag-2=-11
Fc1cccc(F)c1/C=N/NC(=S)Nc1cccnc1 | -10 | 17 | 1 | -22 | 1
CCn1c(CNc2ccc(C)cc2)nnc1SCC(=O)NCc1ccccc1 | -3 | / | -2 | -15 | /
O=C(CSC1=NNC(c2ccccn2)S1)Nc1ccc(C(F)(F)F)cc1 (centres undefined) | 20 | 29 | -1 | 16 | 37*
Cn1c(CSc2ncccn2)nnc1SCC(=O)N1CCCC1 | -8 | 26 | 1 | -1 | -4
COc1ccccc1NC(=O)c1ccc(NC(=O)COC(=O)C2CCCO2)cc1 (centres undefined) | -1 | 15 | 1 | 30* | -2 | S1P3 antag-2=-10
COc1ccc(/C=C/C(=O)Nc2ccc(OC)nc2)cc1 | 11 | 16 | 3 | -5 | -9
Cc1ccc(OCc2nnc(SCC(=O)c3cccc([N+](=O)[O-])c3)n2C)cc1 | 3 | / | -1 | / | 1
Cc1ccccc1CSc1nnc([C@@H]2CCCN2)o1 | 1 | 19 | 0 | -6 | -6
CCCCSc1nnc(CSc2ncccn2)n1C | -9 | 9 | 1 | 29* | -18 | S1P3 antag-2=-5
O=C(c1cc(C(=O)N2CCOCC2)c2nc3ccccc3n2c1)c1cc(Cl)cc(Cl)c1O | -42 | 7 | -1 | 31* | / | S1P3 antag-2=-18
SMILES | S1P4 antagonist | Calb biofilm kill | S1P4 agonist | S1P3 antag-1 | MDM2 E3 inh | others
O=C(O)CCc1ccc(-c2ccc(Br)cc2)n1CC(=O)O | -11 | / | -1 | 6 | 34*
COc1nc(Nc2nc3ccccc3c(=O)[nH]2)nc2ccc(C)cc12 | -9 | 25 | -1 | 70* | /
CC1CCCCN1C(=O)Cn1cc(C(=O)c2ccco2)c2ccccc21 (centres undefined) | -32 | / | -4 | 96* | -16
O=S(=O)(c1ccccc1Cl)N1CCC(O)(c2cccnc2)CC1 | -3 | 27 | 1 | -7 | -9
Cc1cc(C)c(C(N)=O)c(NC(=O)Nc2ccccc2Cl)n1 | 2 | / | 0 | / | -12
O=C(Nc1ccccc1N1CCOCC1)C1CCN(S(=O)(=O)c2ccc(F)cc2)CC1 | 4 | -2 | 0 | 1 | 9
CC(C)c1ccc(/C=C/C(=O)NCCC2=CCCCC2)cc1 | -23 | 6 | -1 | 30* | -87 | S1P3 antag-2=-10
Cc1ccc(NC(=O)C(OC(=O)c2ccc(C=O)cc2)c2ccccc2)cc1Cl (centres undefined) | -1 | 15 | -1 | 30* | -19 | S1P3 antag-2=19
CC(C)(C)c1cc2nc(N)nc(N)n2n1 | 15 | 6 | 0 | -5 | -9
CC1(C)OC(=O)C(=CNCC(O)c2ccccc2)C(=O)O1 (centres undefined) | 0 | / | 0 | -4 | -2
CCCOC(=O)CCCCCCCCC(O)CN1CCCCC1 (centres undefined) | 2 | 7 | 1 | -3 | -11
C(#Cc1ccccc1)C[N+]1(CC#Cc2cccc3ccccc23)CCOCC1 | -5 | 45* | 2 | -8 | -8
Cc1ccc(S(=O)(=O)N2CCC(C(=O)NNC(=O)c3ccccc3)CC2)cc1 | -8 | 6 | 0 | 2 | -14
COc1cc(/C=C(/C#N)C(=O)c2c(C)[nH]c3ccccc23)ccc1OCC#N | 3 | 9 | 1 | 30* | / | S1P3 antag-2=-6
Cc1[nH]c2ccccc2c1Cc1nnc(SCC(N)=O)o1 | 1 | / | -1 | 82* | -11
COc1cccc(OCCNC(=O)Nc2cc(F)c(F)cc2Cl)c1 | -4 | 15 | -2 | -11 | 1
COc1ccc(OC)c(S(=O)(=O)n2nnc3ccccc32)c1 | -29 | / | 2 | -18 | -17
Nc1ccc2nc3c(=O)n(C4CCCCC4)c(=O)[nH]c3nc2c1 | 26 | 14 | -2 | 30* | / | S1P3 antag-2=13
CCN1/C(=C/c2ccc3cc(C)ccc3[n+]2CC)Sc2cc(C)ccc21 | -10 | 26 | -1 | 39* | -35 | S1P3 antag-2=21
CSc1nsc(/C=C/Nc2ccc(F)cc2)c1C#N | -4 | 19 | 2 | 0 | 35*
O=C(CSc1nc(C2CCCCC2)n(-c2ccccc2)n1)NCCN1C(=O)CSC1=O | -34 | / | -1 | -16 | -5
N#Cc1nc(Cc2cccc3ccccc23)oc1NCCCN1CCOCC1 | -5 | / | 2 | 8 | -8
O=C(CSc1nc(C2CCCCC2)n(-c2ccccc2)n1)NCC(F)(F)F | -11 | 13 | -1 | 51* | / | S1P3 antag-2=-5
CCCCN1/C(=C/c2ccc3ccccc3[n+]2CC)Sc2ccccc21 | -18 | 11 | -3 | 30* | -68 | S1P3 antag-2=21
O=C(Cc1cccs1)NCCc1csc(-c2ccccc2)n1 | 5 | 29 | -1 | 21 | -5
O=C1c2oc3ccc(Br)cc3c(=O)c2C(c2cccnc2)N1Cc1ccco1 (centres undefined) | / | / | / | 95* | /
C=C(C)C(=O)OC1(C(F)(F)F)Oc2cc(C)ccc2NC1=O (centres undefined) | -4 | / | 0 | / | /
